The source of these data is article PMC6511231 (Cell reports, 2018).

The subject of data set [1] is LIN28-expressing mouse embryonic stem cells. Nature of the data set: Toxicity to mouse embryonic stem cells. In kind it is cell-based.
The target in data set [2] is mouse LIN28Δ:preE-let-7d complex (Mus musculus, UniProt Q8K3Y3). As to the kind of experiment: HSQC spectroscopy. In kind it is binding. To be noted: 15N-labeled mouse LIN28Δ with unlabeled preE-let-7d.
Data set [3] has as its system HeLa cells that do not express LIN28. As to the kind of experiment: Toxicity to HeLa cells. In kind it is cell-based, human.
In data set [4] the target is T1, mouse LIN28Δ, mouse TUT4 and pre-let-7g (Mus musculus, UniProt Q8K3Y3).
T1 sequence (Q8K3Y3 16-184): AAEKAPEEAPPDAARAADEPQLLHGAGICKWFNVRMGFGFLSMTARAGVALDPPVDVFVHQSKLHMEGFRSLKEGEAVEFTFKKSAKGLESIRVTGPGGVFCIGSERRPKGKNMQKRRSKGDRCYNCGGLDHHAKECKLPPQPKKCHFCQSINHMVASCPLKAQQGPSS
T1 sequence (B2RX14 230-1424 partner): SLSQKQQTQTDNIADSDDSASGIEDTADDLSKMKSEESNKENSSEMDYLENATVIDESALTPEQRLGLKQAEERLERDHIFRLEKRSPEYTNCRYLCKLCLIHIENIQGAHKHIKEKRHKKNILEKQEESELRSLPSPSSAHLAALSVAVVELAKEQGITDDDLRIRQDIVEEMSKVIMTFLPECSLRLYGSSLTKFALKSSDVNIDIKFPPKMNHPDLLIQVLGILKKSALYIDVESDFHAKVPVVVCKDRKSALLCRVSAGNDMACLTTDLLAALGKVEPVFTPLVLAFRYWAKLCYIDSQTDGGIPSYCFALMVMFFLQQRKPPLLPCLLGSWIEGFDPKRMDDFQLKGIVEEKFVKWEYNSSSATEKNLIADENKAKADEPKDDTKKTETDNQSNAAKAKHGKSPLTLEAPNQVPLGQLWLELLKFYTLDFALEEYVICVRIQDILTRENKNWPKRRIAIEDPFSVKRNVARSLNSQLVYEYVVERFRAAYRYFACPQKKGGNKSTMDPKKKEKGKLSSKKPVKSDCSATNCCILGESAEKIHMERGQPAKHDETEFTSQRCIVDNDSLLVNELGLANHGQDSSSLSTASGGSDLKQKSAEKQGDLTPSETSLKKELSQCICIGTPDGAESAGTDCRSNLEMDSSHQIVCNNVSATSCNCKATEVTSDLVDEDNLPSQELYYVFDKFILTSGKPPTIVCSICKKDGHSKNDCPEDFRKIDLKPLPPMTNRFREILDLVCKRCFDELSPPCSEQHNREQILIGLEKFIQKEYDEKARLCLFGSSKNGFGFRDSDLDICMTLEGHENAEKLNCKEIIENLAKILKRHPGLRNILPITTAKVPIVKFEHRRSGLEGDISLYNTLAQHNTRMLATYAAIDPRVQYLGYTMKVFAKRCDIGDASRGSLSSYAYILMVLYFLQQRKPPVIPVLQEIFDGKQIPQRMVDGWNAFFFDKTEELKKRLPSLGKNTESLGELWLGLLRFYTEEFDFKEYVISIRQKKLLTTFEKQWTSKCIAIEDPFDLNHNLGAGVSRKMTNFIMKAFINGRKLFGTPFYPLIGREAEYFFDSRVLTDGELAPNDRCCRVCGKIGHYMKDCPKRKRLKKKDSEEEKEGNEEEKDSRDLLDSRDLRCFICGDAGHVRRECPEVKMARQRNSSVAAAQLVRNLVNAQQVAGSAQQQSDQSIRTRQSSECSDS
Nature of the data set: LIN28-mediated let-7 oligouridylation assay. In kind it is biochemical. Particulars: for Inhibition of LIN28-mediated oligouridylation: 40 μM compound, 37°C, denaturing PAGE. The procedure, abridged:
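Mouse LIN28A, mouse TUT4 (230–1424) and in vitro-transcribed, T4 PNK-radiolabelled pre-let-7g were incubated with test compound (40 μM screen; 80 μM follow-up) for 40 min at 37°C. Buffer: 20 mM Tris 7.5, 5% glycerol, 6 mM MgCl2, 6 mM DTT, 50 μM ZnCl2, 40 mM KCl, 200 μM UTP. Reactions were stopped with EDTA/SDS/proteinase K (50°C, 30 min) and run on denaturing PAGE. RNA and DMSO served as controls.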

In the next data set the test system is HeLaLIN28A. As to the kind of experiment: let-7-sensitive dual luciferase reporter assay, HeLaLIN28A. In kind it is cell-based, human. To be noted: 100 μM or higher concentrations, 48 hr. The procedure, abridged:
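A HeLa clone stably expressing low-level FLAG-LIN28A plus the 8×let-7 Renilla/firefly dual-luciferase sensor was treated 48 hr with vehicle (DMSO) or test compound at the indicated concentrations. Dual luciferase activity was then assayed, with firefly as internal control. Runs used 3 or 5 biological replicates; Student's t test against vehicle.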
In general terms: Reporter assays use an easily measured gene product as a stand-in for the process of interest.

A short description of the next data set: Solubility in solution. In kind it is physicochemical. To be noted: water / solution.
Data set [5] deals with T2, LIN28Δ (human, UniProt Q9H9Z2 16-187).
T2 sequence: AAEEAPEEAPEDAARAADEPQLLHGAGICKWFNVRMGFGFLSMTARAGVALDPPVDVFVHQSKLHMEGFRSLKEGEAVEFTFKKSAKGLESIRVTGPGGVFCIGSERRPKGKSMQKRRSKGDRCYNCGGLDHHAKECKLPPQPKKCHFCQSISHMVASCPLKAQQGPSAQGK
Nature of the data set: competition.

The target of data set [6] is T3, LIN28ΔF73A (human, UniProt Q9H9Z2 16-187, F73A).
T3 sequence: T2 sequence with F58A
Nature of the data set: fluorescence polarization.

The target of a further data set is T4, LIN28ΔF73A/Y140A (human, UniProt Q9H9Z2 16-187, F73A;Y140A).
T4 sequence: T2 sequence with F58A, Y125A
Nature of the data set: fluorescence polarization. For orientation: Polarisation of emitted light reports the rotation of a fluorescent probe.

For another data set, the target named is T5, LIN28ΔY140A (human, UniProt Q9H9Z2 16-187, Y140A).
T5 sequence: T2 sequence with Y125A
Nature of the data set: fluorescence polarization.

In data set [7] the target is T2, LIN28Δ. Nature of the data set: fluorescence polarization.
Data set [8] addresses T3, LIN28ΔF73A. Nature of the data set: competition.
Data set [9] deals with T2, LIN28Δ. As to the kind of experiment: competition. The source holds these as a separate data set.

Changes are numbered by the printed parent chain. “Also recorded” adds a separate entry of the source. Like-named read-outs stand apart in the source and are kept apart here.

`c1ccc(CN(CCN(Cc2ccccn2)Cc2ccccn2)Cc2ccccn2)nc1` [TPEN]: the Toxicity result in data set [1] and in data set [3] was “shows toxicity” in each case. For the same molecule, in data set [2], the “HSQC peak intensity changes” value was “a number of peaks had significant reduction in intensity”. Further, the “Inhibition of LIN28-mediated oligouridylation” value in data set [4] was “completely inhibited”. Regarding `CC1(C)C(=O)N=C2C1=C(O)C(=O)c1ccccc12` [BVT-948], the “Inhibition of LIN28-mediated oligouridylation” value in data set [4] is “completely inhibited”.

Consider `CNc1cncc(C(=O)O)c1` [5-(methylamino)nicotinic acid], for which the “Relative Renilla luciferase activity” value with HeLaLIN28A is recorded as “significant reduction of the relative Renilla luciferase activity; also recorded: weak activities”. Besides, the “Inhibition of LIN28-mediated let-7 oligouridylation” value in data set [4] (80 μM, compared to DMSO negative control) was “weak activities”.

In the case of `C=CC(C)(C)c1[nH]c2ccccc2c1C1=C(O)C(=O)C(c2c[nH]c3c(CC=C(C)C)cccc23)=C(O)C1=O` [DAQ-B1, demethylasterriquinone B1], the “Inhibition of LIN28-mediated oligouridylation” value in data set [4] is “completely inhibited”. Turning to `O=C1C=CC(=NS(=O)(=O)c2ccc(C(=O)O)cc2)C=C1` [LI20], in the data set “Solubility in solution”, the Solubility entry is on record as “poor solubility in solution”. Besides, the “Inhibition of LIN28-mediated oligouridylation” value in [4] is listed as “completely inhibited”. Turning to `Cc1cc2c(C(C)C)c(O)c(O)c(C=O)c2c(O)c1-c1c(C)cc2c(C(C)C)c(O)c(O)c(C=O)c2c1O` [Gossypol], the “Inhibition of LIN28-mediated oligouridylation” value in data set [4] is “completely inhibited”.

B1: preE-let-7f-1 unlabeled (structured_RNA)
RNA: GGGGUAGUGAUUUUACCCUGUUUAGGAGAU
What is called IC50 is the concentration needed to halve the response being measured. Low values mean greater potency in that assay, high ones weaker potency in that assay. Consider B1, for which the IC50 in the data set with LIN28Δ [5] was found to be 44 nM.

B2: CSD-binding riboprobe (structured_RNA)
RNA: GGGGUAGUGAUUUUACCCUGUUUA
In the data set with LIN28Δ [5], B2 gave an IC50 of 157 nM.

B3: preE-let-7f-1-FAM (structured_RNA)
RNA: B1 RNA
A word on the Kd: it is the equilibrium constant for the complex coming apart. Low values mean higher affinity, high ones lower affinity. As for B3, the Kd came out at 72.4 nM with LIN28ΔF73A [6], 589 nM with LIN28ΔF73A/Y140A, 78.5 nM in the data set with LIN28ΔY140A and 28.5 nM with LIN28Δ [7].

B4: ZKD-binding riboprobe UAGGAGA (ssRNA)
RNA: UAGGAGA
Regarding B4, the half-maximal inhibitory concentration (IC50) with LIN28ΔF73A [8] turned out to be 1200 nM; with LIN28Δ [9], 3500 nM.
